ChEMBL document CHEMBL4052624, “Metallo-β-lactamase inhibitors by bioisosteric replacement: Preparation, activity and binding” (Eur J Med Chem, 2017)
≈ marks a conversion by molar mass, not a printed value. Calls of active or inactive are those of the source. The calls are words filed in the database; no cut-off is given here.

Experiments:
Pseudomonas aeruginosa [1] = experiment: Growth inhibition of Pseudomonas aeruginosa K34-7 after 20 hrs
Beta-lactamase VIM-2 [2] = target: T1, Beta-lactamase VIM-2 (Pseudomonas aeruginosa, UniProt Q9K2N0); experiment: Inhibition of Pseudomonas aeruginosa 301-5473 6His-tagged VIM-2 (V27 to E268 residues) expressed in Escherichia coli BL21 Star(DE3) pLysS using nitrocefin as substrate preincubated for 5 mins followed by substrate addition by spectrophotometric analysis
Method in brief: (§1)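 Purified VIM-2 and GIM-1 were each used at 10 nM in 50 mM HEPES pH 7.2 with ZnCl₂ and BSA. Each enzyme was preincubated with inhibitor at 25 °C for 5 min, using sixteen concentrations in a 2-fold series. Nitrocefin was then added and the absorbance rise at 482 nm was read. Initial velocities, measured in triplicate, were fitted to log[inhibitor] vs response curves to give IC50. Line 3 is the ratio of the two IC50s.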

[3] = Inhibition of Klebsiella pneumoniae 6His-tagged NDM1 (G36 to R280 residues) expressed in Escherichia coli BL21 Star(DE3) pLysS using imipenem as substrate preincubated for 5 mins followed by substrate addition by spectrophotometric analysis
Method in brief: (§2)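 His-tagged enzyme, TEV-cleaved, ~95% pure by SDS-PAGE. 10 nM enzyme with 16 inhibitor concentrations in a 2-fold series, in 50 mM HEPES pH 7.2 with ZnCl2 and BSA, preincubated 5 min at 25 °C. Then 100 µM substrate added: imipenem for NDM-1 read at 260 nm, nitrocefin for GIM-1 read at 482 nm. Initial rates in triplicate, fitted to a log[inhibitor] dose–response curve for IC50.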

Escherichia coli [4] = experiment: Growth inhibition of Escherichia coli 50639799 after 20 hrs
GIM-1 protein = GIM-1 protein (Pseudomonas aeruginosa, UniProt Q704V1); experiment: Inhibition of Pseudomonas aeruginosa 6His-tagged GIM-1 (Q19 to D250 residues) expressed in Escherichia coli BL21 Star(DE3) pLysS using nitrocefin as substrate preincubated for 5 mins followed by substrate addition by spectrophotometric analysis; method in brief: as §2
Sequence of GIM-1 protein (Q704V1 whole entry, the tested form may be a part): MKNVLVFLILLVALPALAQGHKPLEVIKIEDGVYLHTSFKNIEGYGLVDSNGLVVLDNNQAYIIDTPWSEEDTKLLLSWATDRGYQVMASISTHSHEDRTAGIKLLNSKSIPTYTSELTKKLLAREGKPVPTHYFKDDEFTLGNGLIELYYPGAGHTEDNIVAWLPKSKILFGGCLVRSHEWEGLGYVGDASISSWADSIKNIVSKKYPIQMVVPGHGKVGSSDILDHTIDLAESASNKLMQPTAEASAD

[5] = target: GIM-1 protein (Pseudomonas aeruginosa) (UniProt Q704V1); experiment: Inhibition of Pseudomonas aeruginosa GIM-1 expressed in Escherichia coli SNO3 whole cells using nitrocefin as substrate at 250 uM preincubated for 20 mins followed by substrate addition measured every min up to 60 mins by spectrophotometric analysis relative to control
Sequence of GIM-1 protein (Pseudomonas aeruginosa) (Q704V1 as listed by the source): as the sequence (Q704V1 whole entry, the tested form may be a part) above
Method in brief: (§3)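 β-lactamase-negative E. coli SNO3 carrying blaVIM-2, blaGIM-1 or blaNDM-1 in pET26b(+). Hydrolysis of the reporter substrate followed as the initial slope over up to 60 min. Percent inhibition calculated from slopes relative to a no-inhibitor control; EDTA used as positive control.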

Klebsiella pneumoniae [6] = experiment: Growth inhibition of Klebsiella pneumoniae K66-45 after 20 hrs
Escherichia coli [7] = experiment: Inhibition of VIM-29 in Escherichia coli 50639799 assessed as potentiation of meropenem-induced antimicrobial activity by measuring meropenem MIC at 125 uM after 20 hrs (reference value: 8 to 32 mg/L)
[8] = target: Beta-lactamase VIM-2 (Pseudomonas aeruginosa) (UniProt Q9K2N0); experiment: Inhibition of VIM-2 in Pseudomonas aeruginosa K34-7 assessed as potentiation of meropenem-induced antimicrobial activity by measuring meropenem MIC at 125 uM after 20 hrs (reference value: 32 to 64 mg/L)
Klebsiella pneumoniae [9] = experiment: Inhibition of NDM-1 in Klebsiella pneumoniae K66-45 assessed as potentiation of meropenem-induced antimicrobial activity by measuring meropenem MIC at 125 uM after 20 hrs (reference value: 32 to 64 mg/L)
[10] = target: Beta-lactamase VIM-2 (Pseudomonas aeruginosa) (UniProt Q9K2N0); experiment: Inhibition of Pseudomonas aeruginosa 301-5473 VIM-2 expressed in Escherichia coli SNO3 whole cells using nitrocefin as substrate at 250 uM preincubated for 20 mins followed by substrate addition measured every min up to 60 mins by spectrophotometric analysis relative to control; method in brief: as §3
Klebsiella pneumoniae [11] = experiment: Inhibition of Klebsiella pneumoniae NDM1 expressed in Escherichia coli SNO3 whole cells using imipenem as substrate at 250 uM preincubated for 20 mins followed by substrate addition measured every min up to 60 mins by spectrophotometric analysis relative to control; method in brief: as §3
Pseudomonas aeruginosa [12] = experiment: Selectivity ratio of IC50 for Pseudomonas aeruginosa 6His-tagged GIM-1 (Q19 to D250 residues) expressed in Escherichia coli BL21 Star(DE3) pLysS to IC50 for Pseudomonas aeruginosa 301-5473 6His-tagged VIM-2 (V27 to E268 residues) expressed in Escherichia coli BL21 Star(DE3) pLysS
[13] = Selectivity ratio of IC50 for Pseudomonas aeruginosa 6His-tagged GIM-1 (Q19 to D250 residues) expressed in Escherichia coli BL21 Star(DE3) pLysS to IC50 for Klebsiella pneumoniae 6His-tagged NDM1 (G36 to R280 residues) expressed in Escherichia coli BL21 Star(DE3) pLysS
Pseudomonas aeruginosa [14] = experiment: Selectivity ratio of IC50 for Pseudomonas aeruginosa 301-5473 6His-tagged VIM-2 (V27 to E268 residues) expressed in Escherichia coli BL21 Star(DE3) pLysS to IC50 for Pseudomonas aeruginosa 6His-tagged GIM-1 (Q19 to D250 residues) expressed in Escherichia coli BL21 Star(DE3) pLysS; method in brief: as §1
Beta-lactamase VIM-2 [15] = target: T1, Beta-lactamase VIM-2; experiment: Inhibition of Pseudomonas aeruginosa VIM-2 expressed in Escherichia coli NCB326-1B2 using nitrocefin as substrate after 5 mins by spectrophotometric analysis

SMILES	MIC (Pseudomonas aeruginosa [1]) [mg/L]	IC50 (Beta-lactamase VIM-2 [2]) [µM]	IC50 ([3]; read-out: IC50) [µM]	MIC (Escherichia coli [4]) [mg/L]	IC50 (GIM-1 protein; read-out: IC50) [µM]	inhibition [5]	MIC (Klebsiella pneumoniae [6]) [mg/L]	MIC (Escherichia coli [7]) [µg/mL]	MIC [8] [µg/mL]	MIC (Klebsiella pneumoniae [9]) [µg/mL]	inhibition [10]	inhibition (Klebsiella pneumoniae [11])	Ratio IC50 (Pseudomonas aeruginosa [12])	Ratio IC50 [13]	IC50 [3]	IC50 (GIM-1 protein)	Ratio IC50 (Pseudomonas aeruginosa [14])	IC50 (Beta-lactamase VIM-2 [15]) [nM]
CC(=O)SCC(CCCc1ccccc1)P(=O)(O)O (configuration not stated)	> 500	4.7	6.6	> 1000	26	37%	> 500	1	32	32	95%	38%	–	–	–	–	–	–
O=P(O)(O)C(CO)CCCc1ccccc1 (configuration not stated)	–	34	77	–	> 10	16%	–	–	–	–	66%	–	–	–	–	–	–	–
CC(=O)SCC(Cc1ccccc1)c1nnn[nH]1 (configuration not stated)	–	67	81	–	203	55%	–	–	–	–	76%	32%	–	–	–	–	–	–
O=P(O)(O)C(CS)CCc1ccccc1 (configuration not stated)	> 500	7.8	5.9	–	23	37%	> 500	4	32	32	92%	42%	2 to 4	2 to 4	–	–	–	–
CCOP(=O)(OCC)C(CO)CCc1ccccc1 (configuration not stated)	–	> 10	> 10	–	> 10	–	–	–	–	–	–	–	–	–	–	–	–	–
SCC(CCCc1ccccc1)c1nnn[nH]1 (configuration not stated)	–	28	12	–	68	25%	–	–	–	–	67%	16%	–	–	–	–	–	–
O=P(O)(O)C(CO)CCc1ccccc1 (configuration not stated)	–	27 to 35	59	–	99	23%	–	–	–	–	61%	3.75%	–	–	–	–	–	–
CCOP(=O)(OCC)C(CS)CCCCc1ccccc1 (configuration not stated)	–	1.67	–	–	–	–	–	–	–	–	–	–	–	–	Nd(Insoluble)	Nd(Insoluble)	–	–
c1ccc(CCCC(CSC2CCCCC2)c2nnn[nH]2)cc1 (configuration not stated)	–	5	10	–	36 to 162	8%	–	–	–	–	73%	inactive	–	–	–	–	–	–
O=P(O)(O)C(CO)CCCCc1ccccc1 (configuration not stated)	–	4.5	127	–	> 10	14%	–	–	–	–	88%	4%	–	–	–	–	–	–
CCOP(=O)(OCC)C(CS)CCc1ccccc1 (configuration not stated)	> 500	0.89	2.2	–	0.18	64%	> 500	8	32	32	78%	33%	–	–	–	–	5	–
O=P(O)(O)C(CS)CCCc1ccccc1 (configuration not stated)	1000 (≈ 3840 µM)	33.2	7.1	> 1000	28	46%	1000 (≈ 3840 µM)	1	32	32	95%	45%	–	–	–	–	–	–
CCOP(=O)(OCC)C(CO)CCCc1ccccc1 (configuration not stated)	–	> 10	> 10	–	> 10	inactive	–	–	–	–	inactive	inactive	–	–	–	–	–	–
CCOP(=O)(OCC)C(CCCCc1ccccc1)CSC(C)=O (configuration not stated)	–	20	–	–	13	25%	–	–	–	–	12%	inactive	–	–	–	–	–	–
CCOP(=O)(OCC)C(CCc1ccccc1)CSC(C)=O (configuration not stated)	–	133	–	–	18	25%	–	–	–	–	17%	inactive	–	–	–	–	–	–
CC(=O)SCC(CCCCc1ccccc1)P(=O)(O)O (configuration not stated)	> 500	1.8	2.5	–	20	50%	> 500	2	32	32	97%	37%	–	–	–	–	–	–
CCOP(=O)(OCC)C(CO)CCCCc1ccccc1 (configuration not stated)	–	> 10	> 10	–	280	4%	–	–	–	–	inactive	1%	–	–	–	–	–	–
CCOP(=O)(OCC)C(CCCc1ccccc1)CSC(C)=O (configuration not stated)	> 1000	34	–	> 1000	26	21%	> 1000	4 to 8	32	64	14%	inactive	–	–	–	–	–	–
CCOP(=O)(OCC)C(CS)CCCc1ccccc1 (configuration not stated)	> 500	0.38	1.8	–	0.31	48%	> 500	8	32	32	79%	62%	–	–	–	–	–	–
CC(=O)SCC(CCCc1ccccc1)c1nnn[nH]1 (configuration not stated)	–	42	144	–	162 to 163	20%	–	–	–	–	77%	–	–	–	–	–	–	–
CC(=O)SCC(CCc1ccccc1)P(=O)(O)O (configuration not stated)	–	2.3	2.9	–	12	40%	–	–	–	–	94%	39%	–	–	–	–	–	–
O=C(O)C(CS)CCCCc1ccccc1 (configuration not stated)	–	2.9	56	–	–	–	–	–	–	–	–	–	–	–	–	–	–	1100
O=P(O)(O)C(CS)CCCCc1ccccc1 (configuration not stated)	–	8.6	8.5	–	16	31%	–	–	–	–	94%	42%	2 to 4	2 to 4	–	–	–	–
